From ChEMBL document CHEMBL5316336, “Development of Human Carbonic Anhydrase II Heterobifunctional Degraders” (J Med Chem, 2023)
Active and inactive are the calls of the source. No cut-off for these calls is given here.

Tests used:
Assay type in all cases: cell-based
[1] = molecular target: Carbonic anhydrase 2 (Homo sapiens) (UniProt P00918); assay: Induction of in carbonic anhydrase-2 HEK293 cells assessed as degradation of carbonic anhydrase-2 at 5 uM measured after 24 hrs by Western blot analysis
How it was run: (§1)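 HEK293 cells (DMEM, 10% FBS, 37 °C, 5% CO2) plated at 2 × 10⁶/well, dosed in DMSO (0.5% final) 24 h before lysis at ~90% confluency. 30–50 μg lysate protein on SDS-PAGE, blotted with anti-hCAII and anti-β-actin, Cy5 secondary. hCAII/β-actin ratio normalized to DMSO wells, as % DMSO.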

[2] = molecular target: T1, Protein cereblon/Carbonic anhydrase 2 (Homo sapiens, UniProt P00918+Q96SW2); assay: Protac activity at CRBN/CA-2 in HEK293 cells assessed as degradation of carbonic anhydrase-2
How it was run: (§2)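 Nine-point dose response, 5 pM to 15 μM, in HEK293 cells for 24 h before lysis, three biological replicates; Western blot with hCAII normalized to β-actin and DMSO vehicle. DC50 (95% CI) and DMax from least-squares sigmoidal fit of concentrations below the hook region; log(inhibitor) vs response, three-parameter fit.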

[3] = molecular target: T1, Protein cereblon/Carbonic anhydrase 2; assay: Protac activity at CRBN/CA-2 in HEK293 cells assessed as degradation of carbonic anhydrase-2 measured after 24 hrs by Western blot analysis; details: dose <= 15.0 µM; how it was run: as §2
[4] = molecular target: T1, Protein cereblon/Carbonic anhydrase 2; assay: Protac activity at CRBN/CA-2 in HEK293 cells assessed as degradation of carbonic anhydrase-2 at 15 uM measured after 24 hrs by Western blot analysis relative to control; how it was run: as §1
[5] = molecular target: T1, Protein cereblon/Carbonic anhydrase 2; assay: Protac activity at CRBN/CA-2 in HEK293 cells assessed as degradation of carbonic anhydrase-2 at 50 nM preincubated for 1 hr with lenalidomide followed by compound addition and measured after 6 hrs by Western blot analysis
[6] = molecular target: T1, Protein cereblon/Carbonic anhydrase 2; assay: Protac activity at CRBN/CA-2 in HEK293 cells assessed as degradation of carbonic anhydrase-2 at 50 pM measured after 24 hrs by Western blot analysis; how it was run: as §1
[7] = molecular target: T1, Protein cereblon/Carbonic anhydrase 2; assay: Protac activity at CRBN/CA-2 in HEK293 cells assessed as degradation of carbonic anhydrase-2 at 50 nM preincubated for 1 hr with MG-132 followed by compound addition and measured after 6 hrs by Western blot analysis
How it was run: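 HEK293 cells pretreated 1 h with MG-132 at 1 μM, then 50 nM compound for 6 h; hCAII by Western blot, hCAII/β-actin relative to DMSO controls.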

[8] = molecular target: T1, Protein cereblon/Carbonic anhydrase 2; assay: Protac activity at CRBN/CA-2 in HEK293 cells assessed as degradation of carbonic anhydrase-2 at 50 nM by Western blot analysis; details: time lower 0.0 hrs, time upper […]
How it was run: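 HEK293 cells given 50 nM compound for 0–48 h time course; hCAII abundance by Western blot, hCAII/β-actin normalized to DMSO vehicle.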

[9] = molecular target: T1, Protein cereblon/Carbonic anhydrase 2; assay: Protac activity at CRBN/CA-2 in HEK293 cells assessed as degradation of carbonic anhydrase-2 at 50 nM preincubated for 1 hr with acetazolamide followed by compound addition and measured after 6 hrs by Western blot analysis

How did the Activity [1] turn out when `CN1C(=O)CCC(N2C(=O)c3cccc(NCCCOCCOCCOCCCNC(=O)c4ccc(S(N)(=O)=O)cc4)c3C2=O)C1=O` (stereo not given) was run?
The Activity was “inactive”.

With `NS(=O)(=O)c1ccc(C(=O)NCCCOCCCCOCCCNc2cccc3c2C(=O)N(C2CCC(=O)NC2=O)C3=O)cc1` (stereo not given) as the compound, how does the EC50 [2] read?
The EC50 was 5 nM.

And the Activity [3]?
Its Activity is “Dose-Dependent Effect”.

What about the Activity [4] of the same compound?
Its Activity is 100%.

`CS(=O)(=O)c1ccc(C(=O)NCCCOCCCCOCCCNc2cccc3c2C(=O)N(C2CCC(=O)NC2=O)C3=O)cc1` (stereo not given) was tested. Which Activity [1] did it give?
The Activity was “inactive”.

`NS(=O)(=O)c1ccc(C(=O)NCCCCCCCCCCCCNc2cccc3c2C(=O)N(C2CCC(=O)NC2=O)C3=O)cc1` (stereo not given) was tested. Which Activity [5] did it give?
The Activity was “inactive”.

What about the Activity [6] of the same compound?
The Activity was “Active”.

And the Activity [7]?
Its Activity is “inactive”.

And the Activity [8]?
The Activity was “Dose-Dependent Effect”.

And the Activity [9]?
Its Activity is “inactive”.

For `CN1C(=O)CCC(N2C(=O)c3cccc(NCCCOCCCCOCCCNC(=O)c4ccc(S(N)(=O)=O)cc4)c3C2=O)C1=O` (stereo not given), which Activity [1] is on record?
Its Activity is “inactive”.

How did the EC50 [2] turn out when `NS(=O)(=O)c1ccc(C(=O)NCCCOCCOCCOCCCNc2cccc3c2C(=O)N(C2CCC(=O)NC2=O)C3=O)cc1` (stereo not given) was run?
The EC50 was 245 nM.

And the Activity [3]?
Its Activity is “Dose-Dependent Effect”.

What about the Activity [4] of the same compound?
Its Activity is 100%.

`CS(=O)(=O)c1ccc(C(=O)NCCCOCCOCCOCCCNc2cccc3c2C(=O)N(C2CCC(=O)NC2=O)C3=O)cc1` (stereo not given) was tested. Which Activity [1] did it give?
The Activity was “inactive”.
